Experimental data published in ChEMBL document CHEMBL4513216, “Probing the Open Global Health Chemical Diversity Library for Multistage-Active Starting Points for Next-Generation Antimalarials” (ACS Infect Dis, 2020).

Assay: Toxicity liver stage against HepG2, at 10uM
Format: cell-based
Parameters: test concentration 10 uM, cell line HepG2-A16-CD81EGFP
Conditions: human, HepG2-A16-CD81EGFP cells; read-out: INHIBITION
Procedure, shortened: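 Uninfected HepG2-A16-CD81EGFP cells, 3 × 10^3 per well, 1536-well, plated on prespotted compound at 10 μM final, parasite-free screening media added to match infected plates; puromycin 10 μM positive, DMSO 0.5% negative; run in parallel with 48 h PbLuc assay at 37 °C, 5% CO2; viability by CellTiter-Glo luminescence, normalized to controls.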

SMILES | cytotoxicity at 10 µM
CC(C)CN1CC2(CCN(C(=O)c3cnccn3)CC2)CC1=O | 2.46%
O=C1CC[C@@H]2[C@@H](CCN2Cc2ccccn2)N1CC1CC1 | 4.76%
Cc1cc(N(C)CCC(O)c2ccccc2)n2nccc2n1 (stereo not given) | -2.84%
CN1CCC/C1=N\S(=O)(=O)c1ccc(NC(=O)c2ccco2)cc1 | 4.56%
Cc1ccccc1C(=O)Nc1ccc(OC2CCN(C)CC2)cc1 | -1.57%
Cn1cc(N2CC3(CCN(CC4CC4)CC3)OCC2=O)cn1 | -6.86%
COCCN1CC2(CCCN(C(=O)NCCc3cccs3)C2)CCC1=O (stereo not given) | -8.14%
CCC[C@H]1CN(S(=O)(=O)c2cc(C)ccc2C)C[C@@H]1N | 10.3%
COC(=O)c1sccc1S(=O)(=O)NCCC(O)c1ccco1 (stereo not given) | -5.98%
Cc1cc(CN2CCN(C(=O)NCc3ccco3)CC2)no1 | -14.8%
O=C(Cc1ccccn1)N1CCC2(CC1)CN(c1ccccn1)CCO2 | 8.85%
CC(C)c1nccn1C1CCCN(C(=O)c2cc(C(N)=O)cs2)C1 (stereo not given) | -2.61%
CN(C(=O)C1CCN(Cc2cnc3ccccn23)CC1)c1ccccc1 | 38.9%
NC(=O)N1CCCC(C(=O)NCCc2nc(Cc3ccccc3)no2)C1 (stereo not given) | 8.5%
COCCN1CCC2(CC1)CN(C(=O)Cc1cccnc1)CCO2 | -9.43%
CCS(=O)(=O)NCC(=O)N1CCC(c2cc3ccccc3[nH]2)CC1 | -7.79%
Cc1cnc(CN(C)Cc2cccc(OC(F)(F)F)c2)cn1 | 2.4%
CCSc1ncc(-c2cc(C3CCC3)nc(N)c2C#N)cn1 | 6.67%
COc1ccc(C(=O)N2CCC(Oc3ccc(C)cc3)(C(=O)O)CC2)o1 | 9.68%
COCC(=O)N1CCC(c2nc3ccc(N4CCCC4)cn3n2)CC1 | -15.4%
CCCS(=O)(=O)N1CCC2(CN(c3ccccc3)C(=O)CN2C)C1 (stereo not given) | 4.15%
CN(Cc1cccs1)C(=O)c1ccc(=O)n(C)c1 | -13.2%

SMILES | cytotoxicity at 10 µM
O=C(c1ccc(Cn2ccccc2=O)o1)N1CCC2(CC1)OCCO2 | -12.8%
COCCC1(C(=O)O)CCCN(CC(=O)NCCc2ccccc2)C1 (stereo not given) | 2.66%
CCOc1cccc2c1OCC(C(=O)NS(=O)(=O)c1ccc(Br)s1)=C2 | -11.6%
CN1CCCN(C(=O)c2csc(-c3ccc(C(F)(F)F)cc3)n2)CC1 | -5.81%
CCCN(CCC)c1nc(N)nc(-c2cc(Cl)ccc2OC)n1 | 7.43%
CN(C)Cc1cc(C2CCN(C(=O)C3CCCNC3)CC2)nn1C (stereo not given) | -8.67%
Cc1csc([C@@H]2C[C@@H]3CCN(C(=O)c4cccn4C)C[C@H]3O2)n1 | 4.12%
CCc1noc(C(C)N(C)Cc2ccc(OC)c(OC)c2)n1 (stereo not given) | -7.13%
Cc1sc2c(C3CCNCC3)nc(Nc3cccc(F)c3)n2c1C | -0.775%
Cc1nccn1CCC1CCCCN1C(=O)c1ccc2nonc2c1 (stereo not given) | -6.55%
Cc1nnc(SCC(=O)c2cc3c(cc2Cl)NC(=O)C3)s1 | 5.42%
CCn1cc(CNCc2ccc(C(=O)OC)cc2)c(C)n1 | -3.78%
COCCN1CCC(CN(CC2CCCO2)C(=O)CCC(F)(F)F)CC1 (stereo not given) | 2.13%
Cn1cccc1C(=O)N1C[C@@H]2C[C@@H](c3nc(C4CC4)cs3)O[C@@H]2C1 | -113%
CC(NC(=O)NCCCn1ccnc1)c1ccc2c(c1)CCC(=O)N2 (stereo not given) | -4.74%
Cn1ncc(NC(=O)c2noc3c2CCCC3)c1C(N)=O | 5.8%
CC(C)(C)c1cc(C(=O)NCCN2CCCS2(=O)=O)[nH]n1 | -8.16%
Cc1ccc(CN(C(=O)NCC2CCS(=O)(=O)C2)C2CC2)o1 (stereo not given) | -144%
CN(Cc1cccnc1)Cc1cncc2c1CCN(Cc1ccoc1)C2 | -100%
CN1C(=O)CCN(C(=O)C2CC=CC2)c2ccccc21 | 8.96%
NC(=O)c1cnc(NC2CCC(c3ccccc3)CC2)c(Cl)c1 (stereo not given) | 27.2%
Cn1cc(-c2nc(C(=O)N3CCCC3c3cnn(C)c3)cs2)cn1 (stereo not given) | 1.85%

SMILES | cytotoxicity at 10 µM
O=c1[nH]c2nc(NCC3CCCO3)ncc2c(=O)n1-c1ccc(F)cc1 (stereo not given) | -5.89%
CCCN1CCCN(c2ccc(-n3ccc(C)n3)nn2)CC1 | -1.2%
COc1ccc2[nH]cc(C(=O)N3C[C@@H](O)[C@H](N4CCCC4)C3)c2c1 | 2.35%
Cc1cc2nc(SCC(=O)N3CCCC3)n(Cc3ccco3)c(O)c-2n1 | 7.19%
CC(NC(=O)c1cccc[n+]1[O-])c1ccc2c(c1)CCC(=O)N2 (stereo not given) | 45.2%
CN1CCN(CCO)C(=O)C12CCN(c1nccs1)CC2 | 3.88%
O=C(Nc1cc(N2CCOCC2)ncn1)c1cnccn1 | -3.45%
CS(=O)(=O)CCC(=O)Nc1ccsc1 | -3.39%
COCC(=O)N1CCN(C(=O)CCc2ccsc2)CC1 | -17%
CC(OCC1CC1)C(=O)NCc1cccc(CN2CCCC2=O)c1 (stereo not given) | 3.05%
CCCNC(=O)CCC(=O)N1CCC(c2noc3cc(F)ccc23)CC1 | 2.45%
CCS(=O)(=O)N1CCC2(CC(=O)N(c3ccc4c(c3)OCO4)C2)C1 (stereo not given) | 9.17%
CC(C)Cc1cc(NC(=O)c2ccccc2F)n(C)n1 | -6.48%
CCOCC1CN(C(=O)c2cccn2C)Cc2cnn(CC3CC3)c21 (stereo not given) | 8.37%
Cc1cc(C2CCCN(S(=O)(=O)c3cn[nH]c3)C2)ccn1 (stereo not given) | -1.77%
CCN1CC(COC(=O)c2ccc(N(C)C)cc2F)CC1=O (stereo not given) | 2.38%
O=C1CCCN1CC1CCCCN1C(=O)Nc1cccc(F)c1 (stereo not given) | -1.8%
Cn1ccnc1CNC1CCCOc2c1ccc1ccccc21 (stereo not given) | 13.3%
Cc1cnccc1N1CCCN(C(=O)CCn2ccnc2C)CC1 | -6.32%
Cc1cccc(CNC(Cc2ccsc2)c2nc(C)c(C)s2)n1 (stereo not given) | -0.52%
CC(C)(C)n1nc(C(=O)NCC2(C(N)=O)CCOCC2)cc1C1CC1 | -15.9%
COC(=O)Cn1c(=O)cc(C(F)F)c2c(C)nn(CC(F)F)c21 | 6.2%

SMILES | cytotoxicity at 10 µM
CC(=O)N1CC(c2ccnc(Nc3ccc(C)cn3)n2)C1 | -31.1%
Cc1cnn(C2CN(CC(=O)NCCc3ccccc3)C2)c1 | -0.956%
CC(C)(C)OC(=O)N1CC(=O)N(Cc2ccco2)CC(O)C1 (stereo not given) | 4.11%
CN(C)C(=O)N1CCN(c2ccc(Cl)nn2)C(=O)C1 | 9.1%
N#Cc1ccccc1N1CCN(CCC(=O)N2CCOCC2)CC1 | 10%
CSCCCN1CC[C@@H](NC(=O)c2cnccn2)[C@H](O)C1 | -14.6%
Cc1ccc(C(C)(O)CNC(=O)c2sccc2Br)o1 (stereo not given) | 4.77%
CC(c1cccc(-c2ncccc2F)c1)N(C)C (stereo not given) | -19.4%
COCc1nc2n(n1)CCCC2Nc1nc(C(C)C)ns1 (stereo not given) | 5.6%
Cc1ccc(N2CCN(Cc3ccccc3)C3(CCNCC3)C2=O)cn1 | 12.1%
Cc1ccc(O)c(CN2CCn3nc(C(=O)N4CCCC4)cc3C2)n1 | 1.5%
Cc1cc(C)c(CNC(=O)N2CCN(c3ccccn3)CC2)c(=O)[nH]1 | -9.95%
CNC(=O)[C@H]1C[C@@H]2CN(C(=O)c3cccnc3)C[C@@H]2N1S(C)(=O)=O | -4.12%
CCn1nc(CC(C)C)cc1C(=O)NCCS(=O)(=O)N(C)C | 11.2%
O=C(c1cnc(C2CC2)nc1)N1CCCC(c2nccs2)C1 (stereo not given) | 4.53%
O=C(c1cc(-n2cccn2)ccn1)N(CC1CCC1)CC(F)(F)F | 6.4%
Cc1cccc2c1C(=O)NC(c1cnc(C3CCC3)s1)N2 (stereo not given) | -3.33%
CC(=O)N1CCN(C(=O)c2sccc2Br)CC1 | 6.83%
c1ccc(Cc2noc(CN3CCCCC3Cn3cncn3)n2)cc1 (stereo not given) | -13.2%
CN(C)c1nc2c(c(NCc3cc(O)ncn3)n1)CCCC2 | -12.4%
COc1cccc(N2CCN(Cc3ccc4[nH]ccc4c3)CC2=O)c1 | 4.59%
COCC(O)CN(C)C(=O)NC1CCN(S(C)(=O)=O)CC1 (stereo not given) | -0.778%

SMILES | cytotoxicity at 10 µM
N#Cc1cccc(C(=O)N2CC[C@H]3[C@H]2CCN3CC2CCOCC2)c1 | -77%
CN(C)c1ccc(C(=O)N2CCCC(n3cncn3)C2)nn1 (stereo not given) | 0.47%
CN(C(=O)CNc1ccc(C#N)cc1)C1CCCCC1 | 0.0479%
CC(NC(=O)NCCNc1cnccn1)c1cccs1 (stereo not given) | -3.79%
Cc1cc(S(=O)(=O)Nc2onc(C)c2C)sc1C | 5.54%
CNC(=O)C1CCCCN1C(=O)c1csc(-c2ccccc2)n1 (stereo not given) | 2%
Cc1nc(C)n(CC2CCCN2CCC(=O)N2CCCCC2)n1 (stereo not given) | -2.67%
COc1cccc(C(CO)NC(=O)NC(C)C)c1 (stereo not given) | 10.5%
Cc1cccc(NC(=O)c2ccc(-n3cncn3)nn2)n1 | -0.895%
O=S(=O)(c1ccccc1)N1CCN(CCn2ccnc2)CC1 | -21.6%
CCOc1ccc(C(=O)N(CCOC)Cc2c(C)nn(CC)c2C)o1 | -2.99%
CC(NCc1ccncc1)c1cc2c(cc1Br)OCCO2 (stereo not given) | -1.41%
CN1CC[C@H](N(Cc2ccccc2)Cc2ccccc2)C[C@H](O)C1 | -5.96%
CCN1CCCc2cc(CN3CCc4nc(C)[nH]c(=O)c4C3)ccc21 | 0.13%
O=C(NCCc1ccncc1)c1ccc(N2CCOCC2)cc1 | -5.08%
O=C(CCC(=O)Nc1nnc(C(F)(F)F)s1)NCC1CCCO1 (stereo not given) | 4.65%
O=c1c2sccc2nc2n1CCN(Cc1ccsc1)CC2 | -25.4%
O=C(Cn1ccc2ccc(Cl)cc21)/N=c1\[nH]nc(C2CCCO2)s1 (stereo not given) | 10.8%
Cc1ncc(CNC(=O)NCc2c(F)cccc2OC(F)F)s1 | -4.27%
Cc1ccc(C)c(C(C(=O)O)N2CCCN(Cc3ccccn3)CC2)c1 (stereo not given) | -15.6%
Cc1nc(CCCNC(=O)Nc2ccc(F)cc2F)n[nH]1 | -2.9%
Cc1noc([C@@H]2C[C@@H]3CCN(c4nnc(C)s4)C[C@H]3O2)n1 | 5.35%
